Screening results deposited in PubChem BioAssay by Broad Institute.
C2C12 statin: suppressors of simvastatin-induced myotoxicity in C2C12 myotubes; ATP luminescence, 48 h; scaled: DMSO 0, geranylgeraniol control 100; rescue of ATP level, % at 7.49 µM; actives 0.78% (n = 330,000); AID 602340;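 active = mean ATP rescue above about 67%, or every replicate alone reaching that limit, limit read from the data, passing the limit was not always enough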;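 also: myotubes were challenged with 10 µM simvastatin during compound exposure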
rRNA inh HTS: inhibits bacterial ribosomal RNA function over humanized ribosomes. AID 720706. actives 1.6% (n = 350,000). E. coli WT GFP vs humanized-ribosome RFP mutants, fluorescence, 24 h; hits give low values; DMSO median 0, no signal -100. GFP signal change (wild-type ribosome), % (test concentration not listed);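 active = significant combined selectivity score with lowered wild-type GFP, culture density cut under 30%, mutant RFP and density less affected; inactive = any of these conditions unmet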
FGF22 binding: shifts melting point of recombinant human FGF22 | Q9HCT0 | actives 1.5% (n = 340,000) | recombinant FGF22 thermal shift, SYPRO orange fluorescence; percent of sucrose octasulfate shift, DMSO zero | activity (Tm shift, normalised), % at 9.99 µM | AID 651658;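 active = mean Tm shift, scaled 0 neutral to 100 positive control, at about 1.3% or above, every replicate too, limit read from the data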
Target sequence (Q9HCT0 whole entry, looked up): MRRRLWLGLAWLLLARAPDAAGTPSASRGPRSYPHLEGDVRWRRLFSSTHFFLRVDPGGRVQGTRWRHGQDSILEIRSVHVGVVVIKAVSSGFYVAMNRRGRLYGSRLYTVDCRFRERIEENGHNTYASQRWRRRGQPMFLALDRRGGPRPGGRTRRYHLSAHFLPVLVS
E-selectin induc: E-selectin induction on HUVECs; P16581; HUVEC E-selectin immunofluorescence imaging; normalized: neutral wells 0, TNF-alpha wells 100; activation, % at 7.58 µM; actives 0.37% (n = 260,000); AID 686992;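 active = mean E-selectin-positive cell signal at least 10% of the positive control, reached in at least 60% of replicates, without over 20% cell loss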
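System: HUVEC / Compound: single concentration / Signal: immunofluorescence imaging / Read-out: percent E-selectin-positive cells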
FN deposition inh: fibronectin deposition inhibition; AID 743247; AH1F fibroblasts, Alexa488-fibronectin deposition fluorescence, overnight; actives 0.086% (n = 350,000); inhibition, % at 12.6 µM;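 active = mean inhibition across replicates of 30% or more, regardless of how many single replicates reach that level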;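 also: positive control wells lacked labelled fibronectin entirely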
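Assay system: AH1F fibroblasts assembling fluorescent fibronectin matrix; Amount: 10000 AH1F cells per well; Buffer or medium: DMEM, 2% serum; Probe or stimulus: Alexa488-fibronectin, 24 nM final in well; Doses: single compound dose, delivered by pin transfer; Incubation: 1 h adhesion, overnight exposure; Measured by: fluorescence 485/525 nm; Read-out: fibronectin deposition inhibition.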
SIRT5 block: inhibitors of human sirtuin-5 desuccinylase; actives 1.1% (n = 330,000); AID 652115; Purified SirT5, succinyl-peptide AMC, trypsin-coupled fluorescence; inhibition, % at 15 µM; Q9NXA8; in the data active = inhibition above about 15%
Target sequence (Q9NXA8 whole entry, looked up): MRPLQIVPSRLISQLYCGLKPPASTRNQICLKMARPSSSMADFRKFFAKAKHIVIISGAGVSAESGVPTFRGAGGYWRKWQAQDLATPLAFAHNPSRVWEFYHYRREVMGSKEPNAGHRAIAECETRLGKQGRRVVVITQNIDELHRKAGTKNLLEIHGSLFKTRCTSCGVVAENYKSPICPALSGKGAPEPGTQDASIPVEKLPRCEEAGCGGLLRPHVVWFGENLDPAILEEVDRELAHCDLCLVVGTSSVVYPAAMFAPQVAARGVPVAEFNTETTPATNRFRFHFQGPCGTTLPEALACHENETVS
Active calls of the source: *. Hits are enriched below; roughly 4% of the tested compounds scored in any of these assays.

What do the screens show for `COc1ccc(C=O)c2[nH]c3c(Cl)ncnc3c12`?
C2C12 statin: 14.5; rRNA inh HTS: -1.6; FGF22 binding: -0.4; E-selectin induc: 0.0; FN deposition inh: 4.6; SIRT5 block: 16.9*

What do the screens show for `Cc1ccc2[nH]c(=O)cc(C(=O)OC(C)C)c2c1`?
rRNA inh HTS: 0.0; FGF22 binding: 43.4*; FN deposition inh: -25.2; SIRT5 block: 5.2

How did COc1cccc(S(=O)(=O)Nc2ccc3c(c2)[C@@H]2C[C@@H](CC(=O)NCc4ccccc4F)O[C@@H](CO)[C@@H]2O3)c1 do in these assays?
C2C12 statin: -7.5; rRNA inh HTS: -1.8; FGF22 binding: -0.6; SIRT5 block: -0.9

How did CN(C)c1ccc2c(c1)[C@@H]1C[C@@H](CC(=O)NC3CCCC3)O[C@H](CO)[C@@H]1O2 do in these assays?
C2C12 statin: -6.4; rRNA inh HTS: 3.8; FGF22 binding: -0.8; E-selectin induc: -0.6; FN deposition inh: 8.5; SIRT5 block: -4.3

How did O=c1sc2ccccc2c(=O)n1Cc1ccccc1F do in these assays?
rRNA inh HTS: 8.8; FGF22 binding: 43.2*; E-selectin induc: -0.5; FN deposition inh: 3.9; SIRT5 block: -0.9

Results for C[C@@H]1CN([C@H](C)CO)C(=O)Cc2cc(NC(=O)Nc3cccc4ccccc34)ccc2O[C@H]1CN(C)Cc1ccc(-c2ccccc2)cc1 ?
C2C12 statin: 53.6; rRNA inh HTS: 3.0; FGF22 binding: -0.7; E-selectin induc: 0.4; SIRT5 block: 3.3

What do the screens show for `C[C@H](CO)N1C[C@H](C)[C@H](CN(C)Cc2ccccn2)Oc2cc(C3=CCCC3)ccc2S1(=O)=O`?
C2C12 statin: 10.4; rRNA inh HTS: -4.9; FGF22 binding: -0.3; E-selectin induc: -1.1; FN deposition inh: 3.5; SIRT5 block: 2.4

How did Cc1nc2sc(C(c3ccco3)N3CCN(c4ccccc4)CC3)c(O)n2n1 (centres undefined) do in these assays?
C2C12 statin: -0.3; rRNA inh HTS: 12.3; FGF22 binding: -0.1; E-selectin induc: 0.3; FN deposition inh: 8.8; SIRT5 block: 5.7

How did CN1/C(=C\C(=O)c2cccnc2)C(C)(C)c2ccccc21 do in these assays?
rRNA inh HTS: -28.5; FGF22 binding: 0.6; FN deposition inh: -13.5; SIRT5 block: -1.0

What do the screens show for `O=C(NCc1cccs1)c1ccc(CS(=O)Cc2ccc(Cl)cc2)o1` (centres undefined)?
C2C12 statin: 0.0; rRNA inh HTS: -8.9; FGF22 binding: 0.2; E-selectin induc: 0.0; FN deposition inh: -2.1

Results for Fc1ccc(Nc2c3c(nc4ccccc24)CCC3)cc1 ?
C2C12 statin: -27.2; rRNA inh HTS: -16.1; FGF22 binding: 1.5*; E-selectin induc: 3.1; FN deposition inh: -15.1; SIRT5 block: 4.7

Results for O=C(C[C@@H]1C[C@H]2c3cc(NS(=O)(=O)c4ccc(F)cc4)ccc3O[C@H]2[C@H](CO)O1)NCc1cccc(F)c1 ?
C2C12 statin: 8.7; rRNA inh HTS: -10.9; FGF22 binding: -0.4; E-selectin induc: -0.2; FN deposition inh: 8.9; SIRT5 block: 0.3

Results for Cc1ccc(Nc2ncnc3ccccc23)cc1 ?
C2C12 statin: 1.4; rRNA inh HTS: 1.7; FGF22 binding: 0.0; FN deposition inh: -1.5

How did Cc1ccc(-c2nc(C)c(C(=O)O)s2)cc1 do in these assays?
rRNA inh HTS: 6.7; FGF22 binding: 43.4*; FN deposition inh: -10.3; SIRT5 block: 2.7

How did CCN(CC)CCN(C(=O)c1ccc2ccccc2c1)c1nc2cc3c(cc2s1)OCO3 do in these assays?
C2C12 statin: 0.8; rRNA inh HTS: -8.0; FGF22 binding: -0.1; E-selectin induc: 3.2; SIRT5 block: -1.8

Results for O=C(CN1C(=O)NC(Cc2ccccc2)C1=O)Nc1ccc(F)c(Cl)c1 (centres undefined) ?
C2C12 statin: 31.7; rRNA inh HTS: -28.1*; FGF22 binding: 1.0; E-selectin induc: 18.4; FN deposition inh: -5.1; SIRT5 block: -12.4

Results for C[C@H](CO)N1C[C@H](C)[C@@H](CN(C)CC2CCCC2)Oc2cc(Br)ccc2S1(=O)=O ?
C2C12 statin: -72.5; rRNA inh HTS: -0.7; FGF22 binding: -0.1; E-selectin induc: 0.1; FN deposition inh: -8.5; SIRT5 block: 15.9*

What do the screens show for `CO[C@@H]1CC[C@H]2CCOc3ccc(C#N)cc3C(=O)N(C)C[C@@H](OC)[C@@H](C)C(=O)N(C)C[C@H]1O2`?
C2C12 statin: -4.9; rRNA inh HTS: 4.2; FGF22 binding: 0.1; E-selectin induc: -0.1; FN deposition inh: 4.0; SIRT5 block: -4.9

How did Cc1ccc(CS(=O)Cc2ccc(C(=O)NCCc3ccccc3)o2)cc1 (centres undefined) do in these assays?
C2C12 statin: 4.6; rRNA inh HTS: -22.1*; FGF22 binding: 0.2; E-selectin induc: 0.1; FN deposition inh: 6.8; SIRT5 block: -1.7
